This note sets out measurements from ChEMBL document CHEMBL1153733, “Imidazole derivatives as possible microbicides with dual protection” (Eur J Med Chem, 2010).

In brackets after ≈: the same amount, converted by molar mass.

Data set [1] concerns Sporothrix schenckii. Briefly: Antifungal activity against Sporothrix schenckii after 48 hrs by broth microdilution technique. The class given is functional. In outline:
(§1)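 Broth microdilution MIC per NCCLS guidelines in RPMI 1640 buffered with MOPS; starting inoculum of test culture 1–5 × 10³ CFU/mL.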
Background: Broth dilution looks for growth in wells or tubes with falling amounts of substance.

The test system of data set [2] is Spermatozoa. Briefly: Sperimcidal activity against human spermatozoa assessed as sperm immobilization at 1 % drug solution%. Format: functional. In outline: (§2)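 Drop of sperm–compound mixture placed on slide under cover glass, examined by phase contrast microscopy in five fields; percentage of motile spermatozoa scored visually within 30–40 s. N-9 as reference control; some compounds tested as D-(-)-tartrate salts.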

The subject of data set [3] is Aspergillus fumigatus. The experiment in a line: Antifungal activity against Aspergillus fumigatus after 48 hrs by broth microdilution technique. Format: functional. In outline:
as §1

The subject of data set [4] is Cryptococcus neoformans. The experiment in a line: Antifungal activity against Cryptococcus neoformans after 48 hrs by broth microdilution technique. Format: functional. The essentials:
as §1

The subject of data set [5] is Candida parapsilosis. The experiment in a line: Antifungal activity against Candida parapsilosis after 48 hrs by broth microdilution technique. The class given is functional. The note with it: Lodderomyces parapsilosis. The essentials:
as §1

The subject of data set [6] is Trichophyton mentagrophytes. The experiment in a line: Antifungal activity against Trichophyton mentagrophytes after 48 hrs by broth microdilution technique. The class given is functional. The essentials:
as §1

For data set [7], the system named is HeLa. Briefly: Cytotoxicity against human HeLa cells at 200 ug/ml after 24 hrs by MTT assay. The class given is cell-based. In outline: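 HeLa cells seeded at 5.0 × 10⁴ per well in DMEM with 10% FCS, 24 h at 37 °C in 5% CO₂; medium replaced with fresh medium containing test dilutions, 10% DMSO vehicle in control wells. After a further 24 h, MTT added; formazan dissolved in DMSO, OD read at 540 nm. Mean ± SE of 3 estimations.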
For orientation: Tetrazolium assays rely on reduction of a dye to a coloured formazan, in cell work by metabolically active cells.

For data set [8], the system named is Trichomonas vaginalis. Briefly: Antitrichomonal activity against Trichomonas vaginalis after 48 hrs by trypan blue exclusion assay. The class given is functional. The essentials:
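Trophozoites in TYM medium; stock solutions serially diluted in TYM to concentrations up to 0.1 mg/mL, DMSO/TYM as vehicle control. Parasites added, incubated anaerobically at 37 °C, viability checked by trypan blue exclusion under microscope (200×) from 3 to 48 h. MIC = lowest concentration with all cells dead at 48 h. Metronidazole reference; run three times.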

Data set [9] concerns Candida albicans. The experiment in a line: Antifungal activity against Candida albicans after 48 hrs by broth microdilution technique. Format: functional. The essentials:
as §1

The subject of data set [10] is Spermatozoa. Briefly: Sperimcidal activity against human spermatozoa assessed as sperm motility at 1 % drug solution%. Format: functional. The essentials:
as §2

One may read the MIC as the least concentration at which growth counts as inhibited. For `COc1ccccc1N1CCN(C(=S)SCCn2c([N+](=O)[O-])cnc2C)CC1.O=C(O)C(O)C(O)C(=O)O`, the MIC is 50 µg/mL in [1]; greater than 50 µg/mL in [3]; greater than 50 µg/mL in [4]; greater than 50 µg/mL in data set [5]; 25 µg/mL in data set [6]; 5.94 µM in data set [8]. Further, in data set [9], the minimum inhibitory concentration (MIC) was greater than 50 µg/mL. In addition, the values for the Activity in [2], in data set [7] and in data set [10] were 100%, “Non-toxic” and 0%, respectively.

As for `Cc1ncc([N+](=O)[O-])n1CCSC(=S)N1CCCC1.O=C(O)C(O)C(O)C(=O)O`, the MIC in [1] was 25 µg/mL; in data set [3] it was greater than 50 µg/mL; in data set [4] it was 50 µg/mL; in data set [5], greater than 50 µg/mL; in data set [6], 50 µg/mL; in data set [8] it was 8.33 µM. The molecule further had an MIC in data set [9] of 50 µg/mL. Also, the Activity in data set [2] was 100%; in [7], “Non-toxic”; in data set [10], 0%.

Regarding `Cc1ncc([N+](=O)[O-])n1CCn1cnc2ccccc21`, the MIC in data set [1] is 50 µg/mL (≈ 184 µM); in [3], greater than 50 µg/mL; in data set [4], greater than 50 µg/mL; in data set [5], greater than 50 µg/mL; in data set [6] it was greater than 50 µg/mL; in data set [8], 4.61 µM (≈ 1.25 µg/mL). This molecule also registered an MIC in data set [9] greater than 50 µg/mL. Moreover, the Activity is 100% in [2], “Non-toxic” in data set [7] and 0% in data set [10].

For `Cc1ncc([N+](=O)[O-])n1CCSC(=S)N1CCN(c2ccccn2)CC1.O=C(O)C(O)C(O)C(=O)O`, the MIC is 50 µg/mL in [1]; greater than 50 µg/mL in data set [3]; greater than 50 µg/mL in data set [4]; greater than 50 µg/mL in data set [5]; 50 µg/mL in data set [6]; 6.38 µM in data set [8]. In data set [9], this molecule yielded an MIC greater than 50 µg/mL. Moreover, the Activity in data set [2] was 100%; in data set [7], “Non-toxic”; in [10] it was 0%.

As for `Cc1ncc([N+](=O)[O-])n1CCSC(=S)N(C)C.O=C(O)C(O)C(O)C(=O)O`, the minimal inhibitory concentration (MIC) in data set [1] is greater than 50 µg/mL; in [3], greater than 50 µg/mL; in data set [4], greater than 50 µg/mL; in data set [5], greater than 50 µg/mL; in [6], 50 µg/mL; in data set [8], 1.14 µM. In addition, in data set [9], the MIC was greater than 50 µg/mL. Besides, the Activity in [2] is listed as 100%; in data set [7], “Non-toxic”; in [10], 0%.

Take `Cc1ncc([N+](=O)[O-])n1CCOC(=O)CCN(C)CCC(Oc1ccc(C(F)(F)F)cc1)c1ccccc1` (stereo not given): the minimal inhibitory concentration (MIC) in data set [1] was greater than 50 µg/mL; in [3], greater than 50 µg/mL; in data set [4], greater than 50 µg/mL; in [5], greater than 50 µg/mL; in data set [6], 50 µg/mL (≈ 93.5 µM); in data set [8] it was 11.7 µM (≈ 6.25 µg/mL). In [9], the MIC is greater than 50 µg/mL. The Activity in data set [2] is 100%; in [7], “Non-toxic”; in data set [10] it was 0%.

For the molecule `Cc1ncc([N+](=O)[O-])n1CCSC(=S)N1CCN(C)CC1`, the minimum inhibitory concentration (MIC) in data set [1] is 50 µg/mL (≈ 152 µM); in data set [3], greater than 50 µg/mL; in data set [4] it was greater than 50 µg/mL; in data set [5], greater than 50 µg/mL; in data set [6], 50 µg/mL (≈ 152 µM); in [8], 7.6 µM (≈ 2.5 µg/mL). This molecule also gave an MIC in [9] greater than 50 µg/mL. Besides, the values for the Activity in data set [2], in data set [7] and in data set [10] were 100%, “Non-toxic” and 0%, respectively.
